Results taken from ChEMBL document CHEMBL3621164, “Discovery of Triazole CYP11B2 Inhibitors with in Vivo Activity in Rhesus Monkeys” (ACS Med Chem Lett, 2015).

Legend:
Homo sapiens = species: Homo sapiens; assay: Selectivity index, ratio IC50 for human CYP11B1 to IC50 for human CYP11B2
Method in brief: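 Ratio of human CYP11B1 IC50 to human CYP11B2 IC50; each IC50 calculated from n ≥ 2 determinations.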

[1] = biological target: T1, Cytochrome P450 11B1, mitochondrial (Homo sapiens, UniProt P15538); assay: (§1) Inhibition of human CYP11B1 expressed in V79 cells assessed as cortisol level after 3 hrs by HTRF assay in presence of 250 nM 11-deoxycortisol; format: cell-based
T1 sequence (P15538 whole entry): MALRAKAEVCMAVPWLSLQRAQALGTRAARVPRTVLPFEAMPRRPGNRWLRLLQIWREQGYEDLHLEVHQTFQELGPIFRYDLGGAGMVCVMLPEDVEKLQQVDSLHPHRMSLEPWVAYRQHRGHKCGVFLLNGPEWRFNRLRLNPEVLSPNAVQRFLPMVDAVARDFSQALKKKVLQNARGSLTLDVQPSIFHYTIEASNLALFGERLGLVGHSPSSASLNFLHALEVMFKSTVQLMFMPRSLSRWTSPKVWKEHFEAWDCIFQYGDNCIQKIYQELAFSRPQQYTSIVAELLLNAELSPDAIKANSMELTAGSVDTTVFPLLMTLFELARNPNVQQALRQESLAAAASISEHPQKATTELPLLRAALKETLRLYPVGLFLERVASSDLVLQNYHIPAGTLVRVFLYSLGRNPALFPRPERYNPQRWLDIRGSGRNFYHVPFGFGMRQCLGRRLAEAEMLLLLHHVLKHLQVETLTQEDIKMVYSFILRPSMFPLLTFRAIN

[2] = biological target: T2, Cytochrome P450 11B2, mitochondrial (Homo sapiens, UniProt P19099); assay: Inhibition of human CYP11B2 expressed in V79 cells assessed as aldosterone level after 3 hrs by HTRF assay in presence of 125 nM 11-deoxycorticosterone; format: cell-based
T2 sequence (P19099 whole entry): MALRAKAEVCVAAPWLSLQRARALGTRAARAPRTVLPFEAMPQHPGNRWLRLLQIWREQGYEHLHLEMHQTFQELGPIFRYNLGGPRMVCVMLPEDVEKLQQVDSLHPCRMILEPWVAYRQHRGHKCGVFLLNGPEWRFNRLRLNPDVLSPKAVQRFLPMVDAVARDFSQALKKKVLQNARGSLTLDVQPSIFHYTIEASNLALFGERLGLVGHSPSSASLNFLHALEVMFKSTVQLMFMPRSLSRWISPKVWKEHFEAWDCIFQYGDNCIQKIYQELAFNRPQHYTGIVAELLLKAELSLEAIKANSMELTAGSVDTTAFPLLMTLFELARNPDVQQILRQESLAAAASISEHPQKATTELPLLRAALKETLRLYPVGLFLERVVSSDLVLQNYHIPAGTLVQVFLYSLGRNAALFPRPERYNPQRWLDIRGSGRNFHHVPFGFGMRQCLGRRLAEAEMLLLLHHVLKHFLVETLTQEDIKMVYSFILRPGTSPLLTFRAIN

Cytochrome P450 3A4 = Cytochrome P450 3A4 (Homo sapiens, UniProt P08684); assay: Inhibition of human CYP3A4; format: ADME
Sequence of Cytochrome P450 3A4 (P08684 whole entry): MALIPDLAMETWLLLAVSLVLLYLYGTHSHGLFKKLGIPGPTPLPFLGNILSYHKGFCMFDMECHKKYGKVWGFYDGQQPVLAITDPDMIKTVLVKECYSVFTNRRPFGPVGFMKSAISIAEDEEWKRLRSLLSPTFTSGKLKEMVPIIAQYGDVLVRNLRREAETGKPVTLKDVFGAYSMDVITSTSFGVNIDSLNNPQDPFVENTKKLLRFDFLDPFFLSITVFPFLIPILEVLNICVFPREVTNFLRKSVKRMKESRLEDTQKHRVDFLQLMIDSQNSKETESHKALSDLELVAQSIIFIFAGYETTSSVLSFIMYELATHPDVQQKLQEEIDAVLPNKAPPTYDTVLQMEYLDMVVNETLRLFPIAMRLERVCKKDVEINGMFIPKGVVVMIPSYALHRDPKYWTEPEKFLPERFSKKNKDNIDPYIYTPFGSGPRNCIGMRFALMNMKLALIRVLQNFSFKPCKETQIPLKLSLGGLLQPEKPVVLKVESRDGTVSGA

[3] = biological target: T3, Steroid 17-alpha-hydroxylase/17,20 lyase (Homo sapiens, UniProt P05093); assay: Inhibition of human CYP17 expressed in COS7 cells assessed as DHEA level after 3 hrs by EIA assay in presence of 360 nM 17-hydroxypregnenolone; format: cell-based, COS-7
T3 sequence (P05093 whole entry): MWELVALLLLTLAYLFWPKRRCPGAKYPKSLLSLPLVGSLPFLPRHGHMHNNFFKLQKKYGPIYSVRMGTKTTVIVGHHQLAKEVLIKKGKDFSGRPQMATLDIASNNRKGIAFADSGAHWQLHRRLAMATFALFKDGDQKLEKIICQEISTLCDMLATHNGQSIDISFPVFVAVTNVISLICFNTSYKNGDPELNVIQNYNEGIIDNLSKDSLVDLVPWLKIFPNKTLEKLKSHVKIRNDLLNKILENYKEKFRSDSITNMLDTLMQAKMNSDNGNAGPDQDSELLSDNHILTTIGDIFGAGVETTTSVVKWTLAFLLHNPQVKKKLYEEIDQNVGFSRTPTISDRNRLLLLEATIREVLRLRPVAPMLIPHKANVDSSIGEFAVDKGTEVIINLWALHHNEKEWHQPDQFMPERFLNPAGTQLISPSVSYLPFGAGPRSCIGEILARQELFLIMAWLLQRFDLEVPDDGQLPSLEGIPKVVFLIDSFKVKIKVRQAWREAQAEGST

Aromatase = biological target: T4, Aromatase (Homo sapiens, UniProt P11511); assay: Inhibition of human CYP19
T4 sequence (P11511 whole entry): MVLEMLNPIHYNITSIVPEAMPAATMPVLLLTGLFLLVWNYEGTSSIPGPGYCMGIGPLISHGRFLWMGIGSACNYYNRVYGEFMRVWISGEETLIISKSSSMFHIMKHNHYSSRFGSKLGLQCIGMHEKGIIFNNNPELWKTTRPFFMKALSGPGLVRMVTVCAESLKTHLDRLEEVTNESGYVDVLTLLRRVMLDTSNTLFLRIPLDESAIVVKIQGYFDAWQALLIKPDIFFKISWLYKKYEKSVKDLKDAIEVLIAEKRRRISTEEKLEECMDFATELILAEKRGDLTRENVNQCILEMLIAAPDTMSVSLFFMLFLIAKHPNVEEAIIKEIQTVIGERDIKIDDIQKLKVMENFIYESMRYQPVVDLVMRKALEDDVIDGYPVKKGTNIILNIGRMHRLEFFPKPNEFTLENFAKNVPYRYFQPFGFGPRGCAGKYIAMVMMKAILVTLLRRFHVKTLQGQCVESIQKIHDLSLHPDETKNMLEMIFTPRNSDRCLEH

[4] = Lipophilicity, log D of the compound by HPLC; format: physicochemical
Method in brief: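 Lipophilicity determined experimentally by HPLC.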

[5] = Intrinsic clearance in Sprague-Dawley rat liver microsomes by LC/MS method; format: ADME; settings: read-out: CLH
[6] = Plasma clearance in Sprague-Dawley rat at 2 mg/kg, po administered through gavage by LC/MS/MS method; format: ADME, organism-based
[7] = Half life in Sprague-Dawley rat at 2 mg/kg, po administered through gavage by LC/MS/MS method; format: ADME, organism-based; settings: in vivo
CYP11B1 = biological target: T5, CYP11B1 (Homo sapiens, UniProt P15538); assay: as §1; format: cell-based; settings: human, V79 cells expressing human CYP11B1, probe 11-deoxycortisol (250 nM)
T5 sequence (P15538 whole entry): T1 sequence (P15538 whole entry)

Rattus norvegicus = assay: Dose normalized AUC in Sprague-Dawley rat at 2 mg/kg, po administered through gavage; format: ADME, organism-based; settings: in vivo
[8] = Oral bioavailability in Sprague-Dawley rat at 2 mg/kg administered through gavage; format: ADME, organism-based; settings: in vivo
[9] = Inhibition of rhesus monkey CYP11B2 expressed in V79 cells assessed as aldosterone level after 3 hrs by HTRF assay in presence of 125 nM 11-deoxycorticosterone; format: cell-based; settings: Macaca mulatta, V79, 3 h
[10] = biological target: T6, Cytochrome P450 11B2, mitochondrial (Rattus norvegicus, UniProt P30099); assay: Inhibition of rat CYP11B2 expressed in V79 cells assessed as aldosterone level after 3 hrs by HTRF assay in presence of 500 nM 11-deoxycorticosterone; format: cell-based; settings: v79, 3 h
T6 sequence (P30099 whole entry): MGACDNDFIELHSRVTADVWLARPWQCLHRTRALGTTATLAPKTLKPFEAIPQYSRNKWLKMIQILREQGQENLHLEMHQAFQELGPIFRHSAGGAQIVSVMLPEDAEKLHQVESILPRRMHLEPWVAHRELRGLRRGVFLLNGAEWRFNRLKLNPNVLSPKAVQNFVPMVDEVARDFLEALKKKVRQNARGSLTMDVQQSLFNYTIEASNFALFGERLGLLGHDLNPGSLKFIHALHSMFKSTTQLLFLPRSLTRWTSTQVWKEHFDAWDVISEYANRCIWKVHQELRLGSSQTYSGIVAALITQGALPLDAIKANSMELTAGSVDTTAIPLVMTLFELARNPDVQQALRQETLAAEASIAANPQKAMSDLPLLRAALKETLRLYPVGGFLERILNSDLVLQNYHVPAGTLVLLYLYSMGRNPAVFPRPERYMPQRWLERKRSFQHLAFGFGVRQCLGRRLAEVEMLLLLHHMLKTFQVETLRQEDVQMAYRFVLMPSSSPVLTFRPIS

[11] = Plasma protein binding in Sprague-Dawley rat; format: ADME, cell-free

| Structure (SMILES) | Ratio IC50 (Homo sapiens) | IC50 [1] [nM] | IC50 [2] [nM] | other results |
| --- | --- | --- | --- | --- |
| c1cncc(-c2ccc3c(c2)CCc2nnc(C4CCCCC4)n2-3)c1 | > 3 | > 8330 | 2400 |  |
| c1cncc(-c2ccc3c(c2)CCc2nnc(C4CC4)n2-3)c1 | > 21 | > 10000 | 487 |  |
| COC(=O)c1cncc(-c2ccc3c(c2)CCc2nnc(C)n2-3)c1 |  | 2200 | 58 | IC50 (Cytochrome P450 3A4): > 50000 nM; IC50 [3]: > 10000 nM; IC50 (Aromatase): > 10000 nM |
| Cc1nnc2n1-c1ccc(-c3cncc(C(=O)N(C)C)c3)cc1CC2 |  | > 8330 | > 8330 |  |
| CNC(=O)c1cncc(-c2ccc3c(c2)CCc2nnc(C)n2-3)c1 |  | > 8330 | > 8330 |  |
| Cc1nnc2n1-c1ccc(-c3cncc([C@@](C)(O)C(F)(F)F)c3)cc1CC2 |  | > 8330 | 109 | logD [4]: 1.2 |
| FC(F)(F)c1nnc2n1-c1ccc(-c3cccnc3)cc1CC2 | > 16 | > 8330 | 506 |  |
| Cc1nnc2n1-c1ccc(-c3cncc4ccccc34)cc1CC2 |  |  | 5 | CLint scaled [5]: 33 mL/min/kg; CL/F [6]: 150 mL/min/kg; half-life [7]: 24 min; IC50 at 3 h (CYP11B1): 407 nM; AUC/dose (Rattus norvegicus): 0.27 µM·kg·h/mg; bioavailability [8]: 75% |
| Cc1nnc2n1-c1ccc(-c3cncc(C(C)(C)O)c3)cc1CC2 | > 29 | > 8330 | 283 | CLint scaled [5]: < 20 mL/min/kg; CL/F [6]: 50 mL/min/kg; IC50 [9]: 34 nM; half-life [7]: 90 min; inhibition (INH) [10]: Active; logD [4]: 0.6; AUC/dose (Rattus norvegicus): 0.19 µM·kg·h/mg; bioavailability [8]: 19% |
| c1ccc(-c2nnc3n2-c2ccc(-c4cccnc4)cc2CC3)cc1 | 13 | 1360 | 103 | IC50 (Cytochrome P450 3A4): 36500 nM; IC50 [3]: 84 nM; IC50 (Aromatase): 21 nM |
| COC(C)(C)c1cncc(-c2ccc3c(c2)CCc2nnc(C)n2-3)c1 |  | 219 | 19 | CLint scaled [5]: 107 mL/min/kg; IC50 (Cytochrome P450 3A4): > 50000 nM; CL/F [6]: 177 mL/min/kg; IC50 [3]: > 10000 nM; IC50 [9]: 3 nM; half-life [7]: 18 min; inhibition (INH) [10]: Active; AUC/dose (Rattus norvegicus): 0.03 µM·kg·h/mg; IC50 (Aromatase): 11200 nM; bioavailability [8]: 10% |
| Cc1nnc2n1-c1ccc(-c3cncc(S(C)(=O)=O)c3)cc1CC2 |  | > 8330 | > 8330 |  |
| Cc1nnc2n1-c1ccc(-c3cncc(S(=O)(=O)c4ccccc4)c3)cc1CC2 |  | 1500 | 40 |  |
| c1cncc(-c2ccc3c(c2)CCc2nncn2-3)c1 | > 33 | > 10000 | 300 |  |
| Cc1nnc2n1-c1ccc(-c3cncc(F)c3)cc1CC2 |  | > 10000 | 558 |  |
| C[C@@](O)(c1cncc(-c2ccc3c(c2)CCc2nnc(C(F)(F)F)n2-3)c1)C(F)(F)F | > 18 | > 8330 | 476 | logD [4]: 2.2 |
| Cc1nnc2n1-c1ccc(-c3cncc(C(F)(F)F)c3)cc1CC2 |  | > 10000 | 486 |  |
| Cc1nnc2n1-c1ccc(-c3cccnc3)cc1CC2 | > 24 | > 10000 | 423 | CLint scaled [5]: 55 mL/min/kg; CL/F [6]: 38 mL/min/kg; half-life [7]: 12 min; AUC/dose (Rattus norvegicus): 0.1 µM·kg·h/mg; bioavailability [8]: 6% |
| COC(=O)C(C)(C)c1cncc(-c2ccc3c(c2)CCc2nnc(C)n2-3)c1 |  | 317 | 19 |  |
| CC(C)(O)c1cncc(-c2ccc3c(c2)CCc2nnc(C(F)(F)F)n2-3)c1 | 3 | 1470 | 526 | CLint scaled [5]: < 20 mL/min/kg; CL/F [6]: 10 mL/min/kg; fraction unbound [11]: 0.997; half-life [7]: 174 min; logD [4]: 1.5; AUC/dose (Rattus norvegicus): 3.87 µM·kg·h/mg; bioavailability [8]: 83% |
| C[C@](O)(c1cncc(-c2ccc3c(c2)CCc2nnc(C(F)(F)F)n2-3)c1)C(F)(F)F | 2 | 887 | 461 | logD [4]: 2.2 |
